Source: paper PMC4912403 (Nature chemical biology, 2016)
“Also recorded” adds a separate entry of the source.

Legend:
sigma-1 receptor = sigma-1 receptor (Cavia porcellus, UniProt Q60492); experiment: sigma-1 radioligand competition binding assay; parameters: species or system rodent
7 dpf zebrafish larvae = experiment: zebrafish strobe light response; assay type: in vivo, Danio rerio; conditions: for switch of strobe light response from freezing to escape behavior (in words): dose curves, freezing index, 7 dpf larvae, 1 hr incubation
Outline: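 7 dpf larvae (EkkWill; TuAB sigmar1 frameshift mutants vs WT siblings) raised in 10 mM HEPES-E3 at 28 °C, 10 per well. Compound added at 1:100 from stock, 1 hr at 28 °C in ambient light; genetic tests included 10 μM scopolamine. Infrared video across alternating 1-min dark/strobe periods. Freezing index = third-quartile motion, strobe minus dark. 12 wells/dose; switching concentration taken from the dose-curve zero intercept.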

Chain of sigma-1 receptor (Q60492 whole entry): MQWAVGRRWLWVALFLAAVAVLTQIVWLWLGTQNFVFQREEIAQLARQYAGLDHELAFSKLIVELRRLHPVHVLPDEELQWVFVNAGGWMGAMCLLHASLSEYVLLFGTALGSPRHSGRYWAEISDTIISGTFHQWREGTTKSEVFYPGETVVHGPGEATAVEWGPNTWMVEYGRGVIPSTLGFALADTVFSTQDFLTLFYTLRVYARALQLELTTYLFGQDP

Compound | switch of strobe light response from freezing to escape behavior (in words) (7 dpf zebrafish larvae) | further results
Cc1cccc(NC(=O)CCN2CCNCC2)c1 [Compound 27, 3-(piperazin-1-yl)-N-(m-tolyl)propanamide] | no effect; also recorded: ineffective at modulating behavior | sigma-1 binding (in words) (sigma-1 receptor): lost its binding potency at sigma-1
CN1CCC[C@H]1c1cccnc1 [nicotine] | did not cause strobe-induced | –
COC(=O)C(c1ccccc1)C1CCCCN1 (centres unmarked) [methylphenidate] | did not cause strobe-induced | –
CC(N)Cc1ccccc1 (centres unmarked) [amphetamine] | did not cause strobe-induced | –
COC(=O)[C@H]1[C@@H](OC(=O)c2ccccc2)C[C@@H]2CC[C@H]1N2C [cocaine] | did not cause strobe-induced | –
COc1ccccc1N1CCN(CC(O)COc2cccc3ccccc23)CC1 (centres unmarked) [naftopidil] | – | switch from freezing to escape at 5 μM (7 dpf zebrafish larvae; 5 μM): just barely switched the zebrafish response from freezing to escape; immobilization of larvae at 10 μM (7 dpf zebrafish larvae; 10 μM, presumably due to toxicity): completely immobilized the larvae
